What was measured:
[1] = test system: CD172+ CD43− monocytes in anti-GBM rats; experiment: Anti-GBM induced glomerulonephritis, blood monocyte analysis; type: in vivo, Wistar Kyoto rats; settings: oral, 4.56 μmol/kg on day 0 or 575 nmol/kg on days 0 and 3, day 6 whole blood
Summary of the method: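 Male WKY rats on folate-deficient diet for 10 days, then IV anti-GBM serum (25 μL/100 g); diet continued. Dosing at 8 h (day 0) and day 3, ± 300-fold molar excess FA competitor; n = 3. Blood in 5 mM K2EDTA, analysed next day: RBC lysis of 100 μL blood, flow staining. CD172+CD43− monocytes expressed as percentage of total leukocytes.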

[2] = test system: Ly6Chigh monocytes in EAU mice; experiment: Experimental autoimmune uveitis; set-up: species or system B10.RIII mice; settings: mouse, in vivo, 200 mg/kg
[3] = test system: RAW264.7 cells; settings: same experimental condition; cited from earlier work
[4] = Pharmacokinetic study in rats; type: in vivo, Lewis rats; settings: rat, EC2319 subcutaneous 500 nmol/kg; analyte = label
[5] = Pharmacokinetic study in dogs; type: in vivo, beagle dogs; settings: dog
[6] = test system: FRβ; settings: cited from earlier work

In the case of `CN(Cc1cnc2nc(N)nc(N)c2n1)c1ccc(C(=O)N[C@@H](CCC(=O)O)C(=O)O)cc1` [MTX, Methotrexate], the “effect on CD172+ CD43− monocytes” value [1] is reported as “ineffective”.

In the case of `CNC(=O)c1cc(Oc2ccc3nc(N[C@@H]4CCCC[C@H]4O)sc3c2)ccn1` [BLZ945], the “effect on classical (R1, Ly6Chigh CD43+) monocytes” value [2] is reported as “reduced significantly to background levels”.

For `Nc1nc(=O)c2nc(CNc3ccc(C(=O)N[C@@H](CCC(=O)O)C(=O)O)cc3)cnc2[nH]1` [FA, Folic acid], the “biological effect of FA alone” value [3] is listed as “did not show an immediate biological effect”.

In the case of `Nc1nc(N)c2nc(CNc3ccc(C(=O)N[C@@H](CCC(=O)O)C(=O)O)cc3)cnc2n1` [AMT, Aminopterin], the “AUClast (% Total)” value [4] is reported as 9.17%, the “difference in AUClast between EC2319-derived AMT and the AMT adduct” value [5] is reported as 3- to 7 fold and the “share of total AUClast” value ([5]; both dosing routes (intravenous 1 mg/kg, subcutaneous 2.43 mg/kg), analyte = label) is reported as 1.37%–2.99%. The “binding affinity toward FRβ” value [6] was “negligible”.

Reference: article PMC8561236 (Cell Reports Medicine, 2021)
